# Assay results from different studies.
# Kir1 channel protein: Kir1 channel protein (Aedes aegypti, UniProt L0EQS9)
# MMP14: Matrix metalloproteinase-14 (MMP14, Homo sapiens, UniProt P50281)
# NTSR1: Neurotensin receptor type 1 (NTSR1, Homo sapiens, UniProt P30989)
# ABHD6: Monoacylglycerol lipase ABHD6 (ABHD6, Homo sapiens, UniProt Q9BV23)
# CYP2E1: Cytochrome P450 2E1 (CYP2E1, Homo sapiens, UniProt P05181)
SMILES,target,test,test system,setting,IC50
N#Cc1ccc(N2CCN(S(=O)(=O)c3ccc(F)cc3)CC2)cc1NCc1ccncc1,Kir1 channel protein,"ion current, inhibitor, patch clamp",,,0.0276 µM
Cc1noc(-c2cc3cc(-c4nc(C(=O)NCc5cccnc5)[nH]c4C)ccc3[nH]2)n1,MMP14,"enzyme activity, inhibitor",,,> 20 µM
COc1ccc(F)cc1C(=O)NCc1ccc(-c2nn([C@@H](C)C(F)(F)F)c(N)c2C(N)=O)cc1,"Tyrosine-protein kinase BTK (BTK, Homo sapiens, UniProt Q06187, C481G)","phosphorylation in cells, inhibitor",,,0.0139 µM
NC(=O)c1cccc(-c2cccc(OC(=O)NC3CCCCC3)c2)c1,"Arylacetamide deacetylase (Homo sapiens, UniProt P22760)","enzyme activity, inhibitor",,,0.19 µM
O=C(O)CC(=O)C(=O)O,"L-lactate dehydrogenase B chain (LDHB, Homo sapiens, UniProt P07195)","enzyme activity, inhibitor",,,1020 µM
O=C1Nc2ccc(I)cc2/C1=C/c1cc(Br)c(O)c(Br)c1,"Protein-glutamine gamma-glutamyltransferase (TGM2, Homo sapiens, UniProt P21980)","enzyme activity, inhibitor",,,50 µM
Cc1noc(-c2cc3cc(-c4cc(C(=O)NCc5ccc(C(=O)O)cc5)nn4C)ccc3[nH]2)n1,MMP14,"enzyme activity, inhibitor",,,> 20 µM
O=[N+]([O-])c1ccc(N2CCN(S(=O)(=O)c3ccccc3)CC2)cc1NCc1cccnc1,Kir1 channel protein,"ion flux, inhibitor",,,0.55 µM
Cc1ccc(C(=O)Nc2ccc(Oc3cc4cnn(C)c4cc3-c3cn[nH]c3)c(F)c2)c(=O)n1-c1ccc(F)cc1,"Vascular endothelial growth factor receptor 1 (FLT1, Homo sapiens, UniProt P17948)","enzyme activity, inhibitor, radiometric",,,0.076 µM
Cc1cc(O)cc(C)c1C[C@H](NC(=O)[C@@H]1CCCN1C(=O)[C@H](CCCNC(=N)N)NC(=O)[C@H](CCCNC(=N)N)N(C)C(=O)[C@@H](CCC(N)=O)NC(=O)[C@@H](CCC(N)=O)NC(=O)[C@@H](CCC(N)=O)NC(=O)[C@H](Cc1cn(CCNC(=O)[C@H](CC(C)C)NC(=O)[C@H](CC(C)C)NC(=O)C2OC2C(=O)O)nn1)NC(=O)CN1CCN(CC(=O)O)CCN(CC(=O)O)CCN(CC(=O)O)CC1)C(=O)N[C@H](C(=O)N[C@@H](CC(C)C)C(=O)O)C(C)(C)C (mixture of isomers),NTSR1,"ligand displacement, radioligand",,,0.092 µM
O=[N+]([O-])c1ccc(N2CCN(S(=O)(=O)c3ccc(F)cc3)CC2)cc1NCc1ccco1,Kir1 channel protein,"ion flux, inhibitor",,,1.29 µM
O=C(c1cc(O)c(O)c([N+](=O)[O-])c1)c1ccccc1F,"Catechol O-methyltransferase (COMT, Sus scrofa, UniProt Q99028)","enzyme activity, inhibitor",,,0.028 µM
CC(C)(C)c1cc(Cc2cc(C(C)(C)C)c(O)c(C(C)(C)C)c2)cc(C(C)(C)C)c1O,"Sarcoplasmic/endoplasmic reticulum calcium ATPase 1 (ATP2A1, Oryctolagus cuniculus, UniProt P04191)","ATPase activity, inhibitor, absorbance",,pH 7.3,17 µM
COc1ccc2c(Oc3ccc4c(C(=O)Nc5ccccc5N)cccc4c3)ccnc2c1,"RAC-beta serine/threonine-protein kinase (AKT2, Homo sapiens, UniProt P31751)","enzyme activity, inhibitor",,,> 0.5 µM
Cc1cnc(-c2ccc(-c3ccc(NC(=O)Nc4c(F)cc(F)cc4F)cc3F)c3c2C(=O)NC3)[nH]1,"Mitogen-activated protein kinase kinase kinase 19 (MAP3K19, Homo sapiens, UniProt Q56UN5)","enzyme activity, inhibitor",,,0.0173 µM
O=[N+]([O-])c1ccc(N2CCN(S(=O)(=O)c3ccc(F)cc3)CC2)cc1NCc1ccccn1,Kir1 channel protein,"ion flux, inhibitor",,,0.8 µM
CC[C@H](C)[C@H](NC(C)=O)C(=O)N[C@@H](CCC(=O)O)C(=O)N[C@H](C(=O)N[C@H](C=O)CC(=O)O)[C@@H](C)O,"Caspase-8 (CASP8, Homo sapiens, UniProt Q14790)","enzyme activity, inhibitor",,,0.00174 µM
Cc1noc(-c2cc3cc(-c4nc(C(=O)NCC5CCOCC5)[nH]c4C)ccc3[nH]2)n1,MMP14,"enzyme activity, inhibitor",,,> 20 µM
O=[N+]([O-])c1ccc(N2CCN(S(=O)(=O)c3ccc(F)cc3)CC2)cc1NCc1ccncc1,Kir1 channel protein,"ion current, inhibitor, patch clamp",,,0.0497 µM
O=C(Oc1nsnc1N1CCCCC1)N1CCOCC1,ABHD6,"enzyme activity, inhibitor, fluorescence",,lysate,0.052 µM
CCC1(c2ccc(C)cc2)C(=O)N(C(=O)OC(C)C)N1C(=O)OC(C)C (stereo not drawn),"Prolyl endopeptidase (Mus musculus, UniProt Q9QUR6)","enzyme activity, inhibitor",,,4.5 µM
N#Cc1ccc(N2CCN(S(=O)(=O)c3ccc(Cl)cc3)CC2)cc1NCc1ccncc1,Kir1 channel protein,"ion current, inhibitor, patch clamp",,,0.039 µM
COc1cc2c(NC3CCN(C)CC3)nc(N3CCCN(C)CC3)nc2cc1OCCOCCN(C)C,"Lysine-specific demethylase 4E (KDM4E, Homo sapiens, UniProt B2RXH2)","enzyme activity, inhibitor",,,> 57 µM
CC/C(=N\NC(=O)C(C)Nc1ccccc1)c1ccc(O)c(C)c1O (stereo not drawn),"Ribosomal protein S6 kinase alpha-5 (RPS6KA5, Homo sapiens, UniProt O75582)","enzyme activity, inhibitor",,,0.0132 µM
O=S(=O)(c1ccc(Cl)cc1)N1CCN(c2cccc(NCc3ccncc3)c2)CC1,Kir1 channel protein,"ion flux, inhibitor",,,4 to 9 µM
Cc1cc(O)cc(C)c1C[C@H](NC(=O)[C@@H]1CCCN1C(=O)[C@H](CCCNC(=N)N)NC(=O)[C@H](CCCNC(=N)N)N(C)C(=O)CNC(=O)[C@@H](CO)NC(=O)CNC(=O)[C@H](Cc1cn(CCNC(=O)[C@H](Cc2ccc(O)cc2)NC(=O)[C@H](CC(C)C)NC(=O)C2OC2C(=O)O)nn1)NC(=O)CN1CCN(CC(=O)O)CCN(CC(=O)O)CCN(CC(=O)O)CC1)C(=O)N[C@H](C(=O)N[C@@H](CC(C)C)C(=O)O)C(C)(C)C (mixture of isomers),NTSR1,"ligand displacement, radioligand",,,0.087 µM
Cn1nc(C(=O)NCc2ccc(C(=O)O)cc2)cc1-c1ccc2[nH]c(-c3cccnc3)cc2c1,MMP14,"enzyme activity, inhibitor",,,> 20 µM
CN1CCN(c2ccc(Nc3ncc4cc(C#N)c(=O)n(C5CCCC5)c4n3)cc2)CC1,"Tyrosine-protein kinase BTK (BTK, Homo sapiens, UniProt Q06187)","enzyme activity, inhibitor",,,0.421 µM
Cc1noc(-c2cc3cc(-c4nc(C(=O)NCc5ccccc5)[nH]c4C)ccc3[nH]2)n1,MMP14,"enzyme activity, inhibitor",,,> 20 µM
O=[N+]([O-])c1ccc(N2CCN(S(=O)(=O)c3ccc(Cl)cc3)CC2)cc1NCc1ccncc1,Kir1 channel protein,"ion flux, inhibitor",,,0.75 µM
Cc1noc(-c2cc3cc(-c4nc(C(=O)NCc5ccncc5)[nH]c4C)ccc3[nH]2)n1,MMP14,"enzyme activity, inhibitor",,,> 20 µM
CCc1cc(/C(C)=N/OCc2ccc(C3CCCCC3)c(C(F)(F)F)c2)ccc1CN1CC(C(=O)O)C1,CYP2E1,"enzyme activity, inhibitor","human, liver microsomes",20 min,> 0.5 µM
O=C(Oc1nsnc1N1CCC2CCCCC2C1)N1CCCCC1 (stereo not drawn),ABHD6,"enzyme activity, inhibitor, fluorescence",,lysate,0.56 µM
C=CC(=O)Nc1cc(Nc2nccc(Nc3cc(Cl)c(F)cc3C(C)(C)O)n2)c(OC)cc1N1CC[C@@H](N(C)C)C1,CYP2E1,"enzyme activity, inhibitor","human, liver microsomes",,> 30 µM
Cn1nc(C(=O)NCc2ccc(C(=O)O)cc2)cc1-c1ccc2[nH]c(-c3ccncc3)cc2c1,MMP14,"enzyme activity, inhibitor",,,> 20 µM
CC1=CC(=O)C(C(C)C)=CC1=O,CYP2E1,"enzyme activity, inhibitor, HPLC",,,97 µM
